Bioassay records (PubChem)
Cl transport mod – KCC2 cotransporter modulators, thallium flux, primary screen, cell-based, HEK293 KCC2, FluoZin-2 fluorescence, MLSMR | KCC2 cells, thallium flux FluoZin-2 fluorescence | 2.2% of 190,000 active | Solute carrier family 12 member 5 (Homo sapiens), Q9H2X9 | B-score of Tl+ flux slope (higher = more flux/activation; lower = inhibition) at 10 µM;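 active means thallium flux slope and its plate-corrected score both differing from the plate sample mean at a set confidence after two filtering rounds, in either direction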;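 further: slope of fluorescence scaled to starting intensity during 10 to 20 s after thallium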
Lmaj promast – Leishmania major promastigote growth inhibition, primary screen. Leishmania major promastigotes, resazurin fluorescence viability. inhibition, % at 10 µM. 9% of 200,000 active; in the data active means inhibition above about 50%;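 further: promastigotes grown with compound for 44 hours at 28 °C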
Diaph inh CS – diaphorase inhibitors and chemical oxidizers, primary screen, counter-screen for diaphorase-coupled primary assays, biochemical, uHTS, resorufin fluorescence. diaphorase resazurin-to-resorufin fluorescence, NADH, 16 min; bacterial (C. kluyveri) enzyme, not human. inhibition, % at 20 µM. 0.69% of 190,000 active. AID 1217, 2008;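 active means primary screen inhibition at 20 µM above a set limit, cut at about 50% in these data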;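 further: plate controls were DMSO with full reaction for no effect and wells lacking NADH for full effect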
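System: Bacterial diaphorase enzyme (C. kluyveri) | Incubation: 16-min room-temperature incubation before reading | Benchmarks: No-NADH positive control and DMSO neutral control | Measured by: Resorufin fluorescence 544/590 nm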
WT yeast gro inh – growth inhibition of WT strain, primary screen, mitochondrial fusion inhibitor project, WT and mutant strains, chemical genetic. mitochondrial fusion phenotypic screen. inhibition, % at 10 µM. 2.1% of 190,000 active; in the data active means inhibition above about 58%; tested in S. cerevisiae
Diaph act CS – compounds boosting diaphorase resazurin reduction – biochemical, uHTS, resorufin fluorescence, counter-screen for diaphorase-coupled primary assays, primary screen. 0.005% of 190,000 active. AID 1229, 2008. activation factor at 20 µM. Diaphorase/resazurin coupled assay, 16 min; active compounds read high; 1 = vehicle wells, 0 = NADH-free wells;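 active means diaphorase activity raised at least twofold by the compound at 20 µM; inactive means activation factor below 2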
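Measured by – red resorufin fluorescence at 544/590 nm excitation/emission · Test system – Clostridium kluyveri diaphorase, purified enzyme · Incubation – reaction time 16 min, room temperature · Buffer or medium – 50 mM HEPES pH 7.4 with 4.542 mM MgCl2, 0.005% Tween 20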
ROMK primary – ROMK potassium channel modulators, primary screen, cell-based, thallium flux, MLSMR library | ATP-sensitive inward rectifier potassium channel 1 (Homo sapiens), P48048 | Tet-inducible ROMK, thallium flux fluorescence; actives lie on both sides | B-score at 10 µM | 2% of 130,000 active;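 active means signal ratio slope over the read window, or its plate-corrected B-score, at least 3 SD from the plate mean, either direction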;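 further: B-score of the F/F0 ratio slope over 7 to 12 s after thallium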
Target sequence (P48048 whole entry, looked up): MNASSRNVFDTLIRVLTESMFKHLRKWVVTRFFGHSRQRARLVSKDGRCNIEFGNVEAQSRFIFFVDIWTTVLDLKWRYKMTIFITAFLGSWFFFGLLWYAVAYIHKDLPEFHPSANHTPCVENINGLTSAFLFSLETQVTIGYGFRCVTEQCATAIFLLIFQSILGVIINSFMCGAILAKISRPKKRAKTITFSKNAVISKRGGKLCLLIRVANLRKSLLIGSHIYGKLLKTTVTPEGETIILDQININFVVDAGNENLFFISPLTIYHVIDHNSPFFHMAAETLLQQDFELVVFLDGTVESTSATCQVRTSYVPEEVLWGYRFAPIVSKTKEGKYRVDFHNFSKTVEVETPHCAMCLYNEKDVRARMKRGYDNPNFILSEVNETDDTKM
Active calls of the source: *; i = inactive; nt = no result given. The list is not random: actives were taken first. Their share in the collection is about 12%.

SMILES | Cl transport mod | Lmaj promast | Diaph inh CS | WT yeast gro inh | Diaph act CS | ROMK primary
N=c1sccn1CC(=O)Nc1cc(Cl)ccc1Oc1ccccc1 | -0.278 | 100.4* | -1.5 | -7.8 | 1 | -1.81
NS(=O)(=O)c1ccc(NC(=O)COC(=O)COc2ccc3ccccc3c2)cc1 | 1.49 | -9.9 | 23.3 | 5.8 | 0.8 | 0.533
Cc1cccc(NC(=O)N2CCC(n3nnc4cc(C)ccc43)CC2)c1 | -2.39 | 1.6 | 78.6* | -0.4 | 0.2 | -1.54
Cc1cc(N2CCC(C)CC2)c(F)cc1[N+](=O)[O-] | nt | -6.2 | 8.0 | -13.9 | 0.9 | nt
COCc1cc(=O)[nH]c(Nc2nc3ccc(C)cc3o2)n1 | -1.02 | 99.2* | 16.6 | 34.6 | 0.8 | -0.984
Cc1cc2ncn(/N=C/c3ccc(-c4ccccc4)o3)c2cc1C | nt | -2.0 | 1.2 | -12.0 | 1 | nt
COc1ccc(CC(=O)NNS(=O)(=O)c2ccc(F)cc2)cc1OC | 0.167 | 15.8 | -13.7 | -11.3 | 1.1 | 1.16
Cc1ccc(C(=O)N2c3ccccc3N(Cc3ccccc3)C(=O)C2(C)C)cc1 | 0.964 | 17.3 | 7.8 | 84.8* | 0.9 | nt
CC(=O)N(C)Cc1ccc(C(=O)CCl)cc1 | -0.509 | 100.5* | 1.4 | 7.6 | 1 | -0.00523
CCOc1ccc(C(=O)NCC(=O)OCC(=O)N2CCCC2)cc1 | 0.334 | -4.6 | 0.0 | -11.8 | 1 | -1.67
COc1ccc(CCN(Cc2cc3cccc(C)c3n3nnnc23)C(=O)c2ccncc2)cc1OC | nt | 8.4 | nt | -8.8 | nt | -0.246
C[C@H](NC(=O)NCc1ccc(F)cc1)C(=O)O | 0.775 | -6.1 | 1.9 | -8.1 | 1 | 1.02
Nc1cc(Cl)nc(N/N=C/c2c(O)ccc3ccccc23)n1 | -0.0936 | 91.0* | 7.8 | 13.3 | 0.9 | nt
CCOc1cc(/C=C/C(=O)Nc2ccc(C(=O)NCCN(CC)CC)cc2)ccc1OCC(C)C | -0.0113 | 52.5* | -28.5 | -4.8 | 1.3 | -0.266
O=C(O)CC1S/C(=N/N=C/c2ccc(-c3ccccc3[N+](=O)[O-])o2)NC1=O (stereo not drawn) | 0.0635 | 100.5* | 52.3* | -31.3 | 0.5 | 0.809
S=C1NC[C@H](Cc2ccccc2)N1CCc1cccc2ccccc12 | 0.00822 | nt | nt | nt | nt | nt
Cc1nc2ccccc2nc1OCC(=O)Nc1ccc2ccccc2c1 | -0.0769 | 59.2* | 8.6 | 4.4 | 0.9 | 0.272
Oc1c(CN2CCc3ccccc3C2)cc(Cl)c2cccnc12 | 2.32 | 100.4* | 67.7* | 45.0 | 0.3 | nt
Cc1ccc(/C=N/NC(=O)c2ccncc2)s1 | 1.9 | nt | nt | nt | nt | nt
CCOc1ccc(N2C(=O)C(CC(=O)Nc3ccc(F)cc3)N(Cc3ccccn3)C2=S)cc1 (stereo not drawn) | 0.995 | 67.8* | 21.3 | -6.9 | 0.8 | 0.0145
COC(=O)c1c(NC(=O)COC(=O)c2ccc(C)s2)sc2c1CCCCC2 | 1.86 | -4.3 | 2.1 | 3.4 | 1 | nt
NC(=O)C1=C[C@@H](c2ccc(C(F)(F)F)cc2)C[C@@H](OCc2ccc(CO)cc2)O1 | -0.22 | 3.7 | 52.5* | 0.6 | 0.5 | nt
Cc1ccc(-c2cc(=O)c3cc(F)ccc3[nH]2)cc1 | 0.633 | -1.4 | 4.9 | -1.1 | 1 | 0.956
COc1ccccc1NS(=O)(=O)c1cc(NC(=O)Nc2ccc(Cl)cc2Cl)ccc1N1CCCCC1 | 1.39 | 99.2* | 15.3 | 13.5 | 0.8 | nt
CCN1C(=O)C(CC(=O)Nc2ccc(OC)cc2)N(CCCN2CCN(c3ccc(OC)cc3)CC2)C1=S (stereo not drawn) | 0.309 | 72.2* | 6.6 | -6.0 | 0.9 | -0.0684
SMILES | Cl transport mod | Lmaj promast | Diaph inh CS | WT yeast gro inh | Diaph act CS | ROMK primary
COc1ccc(NC(=S)N(CCCN2CCC(C)CC2)Cc2cccs2)cc1 | 0.0474 | 41.7 | -4.4 | -0.8 | 1 | -0.381
O=C(COC(=O)C1(c2cccc(F)c2)CCCC1)NCc1ccc2c(c1)OCO2 | -1.07 | 16.6 | 13.6 | 2.6 | 0.9 | nt
CCOC(=O)c1cc(NC(=O)Nc2ccccn2)c(C)nc1C | -0.841 | 16.7 | 13.8 | 2.1 | 0.9 | -0.0025
CCCCCCCc1ccc(-c2ccc(O)cc2)nc1 | 0.707 | -1.1 | -1.4 | 73.5* | 1 | 0.589
Cn1cc(C(=O)c2ccc(Cl)cc2Cl)cc1C(=O)N/N=C(\N)COc1ccccc1 | -1.51 | -1.3 | 16.4 | -1.9 | 0.8 | 0.00882
COc1ccc2nc(Nc3ccccc3)sc2c1 | -0.000603 | 20.8 | 8.0 | 29.3 | 0.9 | 0.507
CCOc1ccc(C(=O)N/N=C/c2ccc(-c3ccc(S(=O)(=O)Nc4ncccn4)cc3)o2)cc1 | -0.00113 | -7.9 | 0.2 | -11.3 | 1 | 0.737
FC(F)(F)c1ccc(Oc2ccc3ccccc3c2Br)nc1 | 1.45 | -3.9 | 4.7 | 81.4* | 1 | nt
CCOC(=O)c1c(NC(=O)c2ccco2)sc2c1CCCCC2 | nt | 7.3 | 24.4 | 8.6 | 0.8 | 0.0308
c1ccc(-c2nc(-c3nccc4ccccc34)oc2-c2ccccc2)cc1 | -0.0565 | nt | nt | nt | nt | nt
O=C(O)CCCNc1cc(N2CCC3(CC2)OCCO3)c2noc3c2c1C(=O)c1ccccc1-3 | nt | 16.3 | 50.1* | 18.7 | 0.5 | -1.53
c1ccc(CCn2c(C3CC3)nc3ccccc32)cc1 | nt | 62.9* | 8.4 | -5.3 | 0.9 | -1.63
COc1ccc(C)cc1-n1c(-c2ccncc2)n[nH]c1=S | 1.77 | -4.2 | 20.5 | 2.8 | 0.8 | nt
COc1cc(/C=C/C(=O)CC(=O)/C=C/c2ccc(O)c(OC)c2)ccc1O | i | 48.7 | 40.8 | -0.4 | 0.6 | nt
CC(C)(C)c1ccc(C2C3=C(CCCC3=O)NC3=C2C(=O)c2ccccc23)cc1 (stereo not drawn) | -0.0969 | 88.2* | 23.7 | 2.7 | 0.8 | -1.13
CCCCCCCCNC(=O)c1cccnc1SCC(=O)Nc1ccccc1OC | -1.2 | 82.2* | -14.6 | 18.6 | 1.1 | 0.0814
O=C(OCn1ncc(Br)c(Br)c1=O)c1c(F)cccc1F | nt | 100.4* | 6.9 | 80.7 | 0.9 | -4.19*
N#C/C(=C\C=C\c1ccccc1)c1nc(-c2ccc(Cl)cc2)cs1 | 0.981 | nt | nt | nt | nt | nt
O=C1c2ccccc2-c2onc3c(Oc4ccccc4)cc(O)c1c23 | nt | -5.5 | 10.1 | nt | 0.9 | -1.25
Nc1nonc1C(=O)N/N=C/c1ccc(-c2cccc(C(=O)O)c2)o1 | -0.116 | -1.8 | 26.7 | -19.7 | 0.7 | -0.00171
OC(CCN1CCCCC1)(c1ccccc1)C1CCCCC1 (stereo not drawn) | -0.244 | 11.8 | 8.2 | 3.8 | 0.9 | nt
